ChEMBL document CHEMBL5724801, “EUbOPEN Chemogenomics Library - Multiplex” (2024)
“And” between values parts separate entries of the source, which are not always exact repeats. Equal entries are not always repeated.

Assays:
HEK-293T = assay: Multiplex assay against HEK293T; type: toxicity, cell-based; conditions: human
Outline: (§1)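 Live cells were stained at seeding with Hoechst33342, BioTracker Green Microtubule Cytoskeleton Dye, MitoTracker Red and Annexin V Alexa Fluor 680. Following compound addition, they were imaged on a CQ1 microscope at 37°C and 5% CO2 and gated by CellPathfinder machine learning into Hoechst high-intensity objects or normal cells, with normal cells split into healthy, pyknosed or fragmented nuclei and pyknosed cells into mitotic or apoptotic. Tubulin, mitochondrial-mass and membrane-permeability phenotypes are per cents of healthy-nucleus cells.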

U2OS = assay: Multiplex assay against U2OS; type: toxicity, cell-based; conditions: human; outline: as §1
[1] = 24 h, 1 µM, compound concentration 1 uM
[2] = 24 h, 10 µM, compound concentration 10 uM
[3] = 48 h, 1 µM, compound concentration 1 uM
[4] = 48 h, 10 µM, compound concentration 10 uM
[5] = 12 h, 1 µM, compound concentration 1 uM
[6] = 12 h, 10 µM, compound concentration 10 uM

SMILES: CN(C)Cc1cccc(NC(=C2C(=O)Nc3cc(C(N)=O)ccc32)c2ccccc2)c1
- Population Pyknosed Nuclei (%) (HEK-293T; [1]): 21.51% and 59.21%
- Population Tubulin-Different-Phenotype (%) (HEK-293T; [1]): 13.16% and 7.27%
- Population Apoptotic (%) (HEK-293T; [2]): 26.06% and 39.09%
- Population Fragmented Nuclei (%) (HEK-293T; [2]): 1.76% and 3.57%
- Population Healthy Nuclei (%) (HEK-293T; [2]): 66.02% and 40.31%
- Population Hoechst High Intensity Objects (%) (HEK-293T; [2]): 0.19% and 0%
- Population Membrane Permeable-Phenotype (%) (HEK-293T; [2]): 0.89% and 0%
- Population Mitochondria Different-Phenotype (%) (HEK-293T; [2]): 22.78% and 25.32%
- Population Mitotic Cells (%) (HEK-293T; [2]): 73.94% and 60.91%
- Population Normal (%) (HEK-293T; [2]): 99.81% and 100%
- Population Pyknosed Nuclei (%) (HEK-293T; [2]): 32.23% and 56.12%
- Population Tubulin-Different-Phenotype (%) (HEK-293T; [2]): 32.25% and 18.99%
- Total Cell Count (HEK-293T; [2]): 513 and 196
- Population Apoptotic (%) (HEK-293T; [3]): 10.07% and 19.05%
- Population Fragmented Nuclei (%) (HEK-293T; [3]): 1.84% and 0.58%
- Population Healthy Nuclei (%) (HEK-293T; [3]): 85.36% and 62.57%
- Population Hoechst High Intensity Objects (%) (HEK-293T; [3]): 0%
- Population Membrane Permeable-Phenotype (%) (HEK-293T; [3]): 5.39% and 0.93%
- Population Mitochondria Different-Phenotype (%) (HEK-293T; [3]): 17.15% and 29.91%
- Population Mitotic Cells (%) (HEK-293T; [3]): 89.93% and 80.95%
- Population Normal (%) (HEK-293T; [3]): 100%
- Population Pyknosed Nuclei (%) (HEK-293T; [3]): 12.8% and 36.84%
- Population Apoptotic (%) (HEK-293T; [4]): 19.7% and 35.71%
- Population Fragmented Nuclei (%) (HEK-293T; [4]): 2.75% and 2.37%
- Population Healthy Nuclei (%) (HEK-293T; [4]): 80.73% and 58.89%
- Population Hoechst High Intensity Objects (%) (HEK-293T; [4]): 0.12% and 0.39%
- Population Membrane Permeable-Phenotype (%) (HEK-293T; [4]): 4.19% and 2.01%
- Population Mitochondria Different-Phenotype (%) (HEK-293T; [4]): 43.1% and 38.26%
- Population Mitotic Cells (%) (HEK-293T; [4]): 80.3% and 64.29%
- Population Normal (%) (HEK-293T; [4]): 99.88% and 99.61%
- Population Pyknosed Nuclei (%) (HEK-293T; [4]): 16.52% and 38.74%
- Population Apoptotic (%) (U2OS; [5]): 37.78% and 38.1%
- Population Fragmented Nuclei (%) (U2OS; [5]): 1.29% and 3.85%
- Population Healthy Nuclei (%) (U2OS; [5]): 87.11% and 82.69%
- Population Hoechst High Intensity Objects (%) (U2OS; [5]): 0%
- Population Membrane Permeable-Phenotype (%) (U2OS; [5]): 1.78% and 2.33%
- Population Mitochondria Different-Phenotype (%) (U2OS; [5]): 0.59% and 5.43%
- Population Mitotic Cells (%) (U2OS; [5]): 62.22% and 61.9%
- Population Normal (%) (U2OS; [5]): 100%
- Population Pyknosed Nuclei (%) (U2OS; [5]): 11.6% and 13.46%
- Population Tubulin-Different-Phenotype (%) (U2OS; [5]): 1.18% and 0%
- Total Cell Count (U2OS; [5]): 388 and 156
- Population Apoptotic (%) (U2OS; [6]): 35.71% and 43.75%
- Population Healthy Nuclei (%) (U2OS; [6]): 86.17% and 71.36%
- Population Hoechst High Intensity Objects (%) (U2OS; [6]): 0%
- Population Membrane Permeable-Phenotype (%) (U2OS; [6]): 3.66% and 11.27%
- Population Mitotic Cells (%) (U2OS; [6]): 64.29% and 56.25%
- Population Normal (%) (U2OS; [6]): 100%
- Population Pyknosed Nuclei (%) (U2OS; [6]): 10.19% and 8.04%
- Population Tubulin-Different-Phenotype (%) (U2OS; [6]): 6.48% and 4.93%
- Total Cell Count (U2OS; [6]): 412 and 199
- Population Apoptotic (%) (U2OS; [1]): 42% and 39.29%
- Population Fragmented Nuclei (%) (U2OS; [1]): 1.87% and 0.52%
- Population Healthy Nuclei (%) (U2OS; [1]): 88.81% and 84.97%
- Population Hoechst High Intensity Objects (%) (U2OS; [1]): 0%
- Population Membrane Permeable-Phenotype (%) (U2OS; [1]): 1.89% and 4.27%
- Population Mitochondria Different-Phenotype (%) (U2OS; [1]): 0.42% and 6.1%
- Population Mitotic Cells (%) (U2OS; [1]): 58% and 60.71%
- Population Normal (%) (U2OS; [1]): 100%
- Population Pyknosed Nuclei (%) (U2OS; [1]): 9.33% and 14.51%
- Population Tubulin-Different-Phenotype (%) (U2OS; [1]): 1.47% and 0.61%
- Total Cell Count (U2OS; [1]): 536 and 193
- Population Apoptotic (%) (U2OS; [2]): 50.75% and 51.72%
- Population Healthy Nuclei (%) (U2OS; [2]): 82.77% and 70.62%
- Population Hoechst High Intensity Objects (%) (U2OS; [2]): 0%
- Population Membrane Permeable-Phenotype (%) (U2OS; [2]): 2.06% and 8.72%
- Population Mitotic Cells (%) (U2OS; [2]): 49.25% and 48.28%
- Population Normal (%) (U2OS; [2]): 100%
- Population Pyknosed Nuclei (%) (U2OS; [2]): 14.26% and 13.74%
- Population Tubulin-Different-Phenotype (%) (U2OS; [2]): 4.88% and 2.68%
- Total Cell Count (U2OS; [2]): 470 and 211
- Population Apoptotic (%) (U2OS; [3]): 48.91% and 34.38%
- Population Fragmented Nuclei (%) (U2OS; [3]): 3.29% and 3.37%
- Population Healthy Nuclei (%) (U2OS; [3]): 86.93% and 86.81%
- Population Hoechst High Intensity Objects (%) (U2OS; [3]): 0.11% and 0%
- Population Membrane Permeable-Phenotype (%) (U2OS; [3]): 1.34% and 2.47%
- Population Mitochondria Different-Phenotype (%) (U2OS; [3]): 0.37% and 3.53%
- Population Mitotic Cells (%) (U2OS; [3]): 51.09% and 65.62%
- Population Normal (%) (U2OS; [3]): 99.89% and 100%
- Population Pyknosed Nuclei (%) (U2OS; [3]): 9.78% and 9.82%
- Population Tubulin-Different-Phenotype (%) (U2OS; [3]): 1.1% and 0.71%
- Total Cell Count (U2OS; [3]): 942 and 326
- Population Apoptotic (%) (U2OS; [4]): 57.52% and 51.28%
- Population Healthy Nuclei (%) (U2OS; [4]): 81.24% and 71.84%
- Population Hoechst High Intensity Objects (%) (U2OS; [4]): 0%
- Population Membrane Permeable-Phenotype (%) (U2OS; [4]): 3.41% and 6.53%
- Population Mitochondria Different-Phenotype (%) (U2OS; [4]): 0.33% and 7.54%
- Population Mitotic Cells (%) (U2OS; [4]): 42.48% and 48.72%
- Population Normal (%) (U2OS; [4]): 100%
- Population Pyknosed Nuclei (%) (U2OS; [4]): 14.93% and 14.08%
- Population Tubulin-Different-Phenotype (%) (U2OS; [4]): 4.88% and 7.04%
- Total Cell Count (U2OS; [4]): 757 and 277
